From ChEMBL document CHEMBL3407428, “Synthesis, in vitro and in vivo antitumor activity of scopoletin-cinnamic acid hybrids” (Eur J Med Chem, 2015)
Active and inactive are the calls of the source. The rule behind the calls is not given here.

Tests used:
[1] = Cytotoxicity against human HCT116 cells assessed as growth inhibition at 10^-5 M after 72 hrs by MTT assay relative to control; type: functional; conditions: HCT-116, 72 h, read-out: GI
A549 [2] = assay: Cytotoxicity against human A549 cells assessed as growth inhibition at 10^-5 M after 72 hrs by MTT assay relative to control; type: functional; conditions: A549, 72 h, read-out: GI
MDA-MB-231 [3] = assay: Cytotoxicity against human MDA-MB-231 cells assessed as growth inhibition at 10^-5 M after 72 hrs by MTT assay relative to control; type: functional; conditions: MDA-MB-231, 72 h, read-out: GI
MCF7 = assay: Cytotoxicity against human MCF7 cells assessed as growth inhibition at 10^-5 M after 72 hrs by MTT assay relative to control; type: functional; conditions: MCF7, 72 h, read-out: GI
HeLa = assay: Cytotoxicity against human HeLa cells assessed as growth inhibition at 10^-5 M after 72 hrs by MTT assay relative to control; type: functional; conditions: read-out: GI
A549 [4] = assay: Cell cycle arrest in human A549 cells assessed as accumulation at S phase at 0.1 uM after 24 hrs by propidium iodide staining-based flow cytometric analysis relative to control; type: functional
How it was run: (§1)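 A549 cells (3 × 10^5 per well) were seeded overnight, then treated at 0, 0.01, 0.1 or 1 µM for 24 h. Cells were harvested, washed in cold PBS and fixed in cold 70% ethanol for at least 24 h. They were then RNase A-treated and stained with propidium iodide (50 µg/mL) at room temperature. DNA content was analysed by FACSCalibur flow cytometry.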

[5] = system: Lewis lung carcinoma cell line; assay: Antitumor activity against mouse LLC cells allografted in C57BL/6 mouse assessed as tumor growth inhibition at 2.5 mg/kg, ip administered for 14 days measured on day 15 relative to control; type: functional; conditions: route intraperitoneal, read-out: TGI
How it was run: (§2)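 Female C57BL/6 mice (18–22 g) given 3 × 10^6 Lewis lung cancer cells subcutaneously in the right flank; dosing began 7 to 21 days after inoculation. Mice were randomized into groups of 10. Treatment was intraperitoneal daily for 14 days at 2.5, 5 or 10 mg/kg, with a saline control group. Tumors were excised and weighed when the mice were killed after 14 days.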

A549 [6] = assay: Cell cycle arrest in human A549 cells assessed as accumulation at S phase at 0.01 uM after 24 hrs by propidium iodide staining-based flow cytometric analysis relative to control; type: functional; how it was run: as §1
A549 [7] = assay: Induction of apoptosis in human A549 cells assessed as early apoptotic cells at 0.01 uM after 24 hrs by Annexin V and propidium iodide staining-based flow cytometric analysis (reference value: 8.2%); type: functional
A549 [8] = assay: Induction of apoptosis in human A549 cells assessed as viable cells at 0.1 uM after 24 hrs by Annexin V and propidium iodide staining-based flow cytometric analysis (reference value: 83%); type: functional; conditions: A549, 24 h, read-out: Activity
[9] = system: Lewis lung carcinoma cell line; assay: Antitumor activity against mouse LLC cells allografted in C57BL/6 mouse assessed as tumor growth inhibition at 5 mg/kg, ip administered for 14 days measured on day 15 relative to control; type: functional; conditions: route intraperitoneal, read-out: TGI; how it was run: as §2
A549 [10] = assay: Cytotoxicity against human A549 cells assessed as growth inhibition after 72 hrs by MTT assay; type: functional, cell-based; conditions: A549, 72 h
How it was run: (§3)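 MTT viability assay. Cells were seeded at 5000 per well, incubated overnight, then exposed to compound at a range of concentrations for 72 h. MTT was added from a 5 mg/mL stock for 4 h, and absorbance was read at 570 nm. IC50 (50% viability inhibition) was calculated by the logit method. Each concentration was run at least three times.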

A549 [11] = assay: Induction of apoptosis in human A549 cells assessed as late apoptotic cells at 1 uM after 24 hrs by Annexin V and propidium iodide staining-based flow cytometric analysis (reference value: 7.4%); type: functional
[12] = system: Lewis lung carcinoma cell line; assay: Antitumor activity against mouse LLC cells allografted in ip dosed C57BL/6 mouse assessed as tumor growth inhibition administered for 14 days measured on day 15; type: functional, organism-based; how it was run: as §2
A549 [13] = assay: Induction of apoptosis in human A549 cells assessed as early apoptotic cells at 1 uM after 24 hrs by Annexin V and propidium iodide staining-based flow cytometric analysis (reference value: 8.2%); type: functional
A549 [14] = assay: Induction of apoptosis in human A549 cells assessed as early apoptotic cells at 0.1 uM after 24 hrs by Annexin V and propidium iodide staining-based flow cytometric analysis (reference value: 8.2%); type: functional
A549 [15] = assay: Induction of apoptosis in human A549 cells assessed as late apoptotic cells at 0.1 uM after 24 hrs by Annexin V and propidium iodide staining-based flow cytometric analysis (reference value: 7.4%); type: functional
A549 [16] = assay: Cell cycle arrest in human A549 cells assessed as accumulation at G2/M phase at 0.01 to 1 uM after 24 hrs by propidium iodide staining-based flow cytometric analysis; type: functional; how it was run: as §1
A549 [17] = assay: Induction of apoptosis in human A549 cells assessed as late apoptotic cells at 0.01 uM after 24 hrs by Annexin V and propidium iodide staining-based flow cytometric analysis (reference value: 7.4%); type: functional
Mus musculus = assay: Toxicity in C57BL/6 mouse allografted with mouse LLC cells assessed as change in body weight at 2.5 to 10 mg/kg, ip administered for 14 days measured during compound dosing; type: organism-based; parameters: dose 2.5-10 mg/kg, route intraperitoneal; conditions: in vivo, 336 h
How it was run: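 LLC-bearing female C57BL/6 mice (18–22 g; 3 × 10^6 cells s.c., right flank) were randomized into groups of 10 and dosed i.p. daily for 14 days, with a saline control. Body weight was recorded every day from the first treatment.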

A549 [18] = assay: Induction of apoptosis in human A549 cells assessed as viable cells at 0.01 uM after 24 hrs by Annexin V and propidium iodide staining-based flow cytometric analysis (reference value: 83%); type: functional; conditions: A549, 24 h, read-out: Activity
A549 [19] = assay: Induction of apoptosis in human A549 cells assessed as dead cells at 1 uM after 24 hrs by Annexin V and propidium iodide staining-based flow cytometric analysis (reference value: 1.4%); type: functional
[20] = system: Lewis lung carcinoma cell line; assay: Antitumor activity against mouse LLC cells allografted in C57BL/6 mouse assessed as tumor growth inhibition at 10 mg/kg, ip administered for 14 days measured on day 15 relative to control; type: functional; conditions: route intraperitoneal, read-out: TGI; how it was run: as §2
[21] = Cytotoxicity against human HCT116 cells assessed as growth inhibition after 72 hrs by MTT assay; type: functional, cell-based; conditions: HCT-116, 72 h; how it was run: as §3
A549 [22] = assay: Cell cycle arrest in human A549 cells assessed as accumulation at S phase at 1 uM after 24 hrs by propidium iodide staining-based flow cytometric analysis relative to control; type: functional; how it was run: as §1
A549 [23] = assay: Cell cycle arrest in human A549 cells assessed as accumulation at G0/G1 phase at 0.01 to 1 uM after 24 hrs by propidium iodide staining-based flow cytometric analysis; type: functional; conditions: in the assay text read “S phase” for “G0/G1 phase”; how it was run: as §1
A549 [24] = assay: Induction of apoptosis in human A549 cells assessed as dead cells at 0.01 uM after 24 hrs by Annexin V and propidium iodide staining-based flow cytometric analysis (reference value: 1.4%); type: functional
A549 [25] = assay: Induction of apoptosis in human A549 cells assessed as viable cells at 1 uM after 24 hrs by Annexin V and propidium iodide staining-based flow cytometric analysis (reference value: 83%); type: functional; conditions: A549, 24 h, read-out: Activity
A549 [26] = assay: Induction of apoptosis in human A549 cells assessed as dead cells at 0.1 uM after 24 hrs by Annexin V and propidium iodide staining-based flow cytometric analysis (reference value: 1.4%); type: functional
MDA-MB-231 [27] = assay: Cytotoxicity against human MDA-MB-231 cells assessed as growth inhibition after 72 hrs by MTT assay; type: functional, cell-based; conditions: MDA-MB-231, 72 h; how it was run: as §3

COc1cc(CCC(=O)Oc2cc3oc(=O)ccc3cc2OC)ccc1O
inhibition of growth at 10 µM [1]: 16.1%
inhibition of growth at 10 µM (A549 [2]): 6.16%
inhibition of growth at 10 µM (MDA-MB-231 [3]): 9.73%
inhibition of growth at 10 µM (MCF7): 8.55%
inhibition of growth at 10 µM (HeLa): 15.4%

COc1cc2ccc(=O)oc2cc1OC(=O)/C=C/c1ccccc1
inhibition of growth at 10 µM [1]: 12.2%
inhibition of growth at 10 µM (A549 [2]): 19.4%
inhibition of growth at 10 µM (MDA-MB-231 [3]): 10.1%
inhibition of growth at 10 µM (MCF7): 3.65%
inhibition of growth at 10 µM (HeLa): 19.4%

COc1cc2cc(NC(=O)/C=C/c3ccc(Cl)cc3)c(=O)oc2cc1O
inhibition of growth at 10 µM [1]: 64.3%
Activity (A549 [4]): 19.6%
inhibition of growth at 10 µM (A549 [2]): 87.9%
inhibition in vivo at 2.5 mg/kg [5]: 18.1%
Activity (A549 [6]): 9.2%
inhibition of growth at 10 µM (MDA-MB-231 [3]): 70.8%
Activity (A549 [7]): 5.7%
viability at 0.1 µM (A549 [8]): 85.7%
inhibition in vivo at 5 mg/kg [9]: 33.6%
IC50 (A549 [10]): 249 nM
Activity (A549 [11]): 7.3%
inhibition of growth at 10 µM (MCF7): 70.1%
TGI [12]: Dose-dependent effect
Activity (A549 [13]): 24.3%
Activity (A549 [14]): 8.3%
Activity (A549 [15]): 3.6%
Activity (A549 [16]): inactive
Activity (A549 [17]): 3.7%
Activity (Mus musculus): Non-toxic
viability at 0.01 µM (A549 [18]): 86.4%
Activity (A549 [19]): 1.8%
inhibition in vivo at 10 mg/kg [20]: 49.5%
IC50 [21]: 684 nM
Activity (A549 [22]): 19.3%
Activity (A549 [23]): Active
Activity (A549 [24]): 4.3%
viability at 1 µM (A549 [25]): 66.5%
inhibition of growth at 10 µM (HeLa): 86.2%
Activity (A549 [26]): 2.4%
IC50 (MDA-MB-231 [27]): 231 nM

COc1cc2cc(NC(=O)/C=C/c3ccc(F)cc3)c(=O)oc2cc1O
inhibition of growth at 10 µM [1]: 54.2%
inhibition of growth at 10 µM (A549 [2]): 85.6%
inhibition of growth at 10 µM (MDA-MB-231 [3]): 69.2%
IC50 (A549 [10]): 612 nM
inhibition of growth at 10 µM (MCF7): 58.4%
IC50 [21]: 5540 nM
inhibition of growth at 10 µM (HeLa): 67.1%
IC50 (MDA-MB-231 [27]): 2350 nM

COc1cc2ccc(=O)oc2cc1OC(=O)/C=C/c1ccc(F)cc1
inhibition of growth at 10 µM [1]: 18%
inhibition of growth at 10 µM (A549 [2]): 21.4%
inhibition of growth at 10 µM (MDA-MB-231 [3]): 19.3%
inhibition of growth at 10 µM (MCF7): 1.77%
inhibition of growth at 10 µM (HeLa): 3.89%

COc1cc2cc(NC(=O)/C=C/c3ccccc3)c(=O)oc2cc1O
inhibition of growth at 10 µM [1]: 60.3%
inhibition of growth at 10 µM (A549 [2]): 65.7%
inhibition of growth at 10 µM (MDA-MB-231 [3]): 44.5%
IC50 (A549 [10]): 2180 nM
inhibition of growth at 10 µM (MCF7): 6.06%
IC50 [21]: 1150 nM
inhibition of growth at 10 µM (HeLa): 58.3%
IC50 (MDA-MB-231 [27]): 369 nM

COc1ccc(/C=C/C(=O)Nc2cc3cc(OC)c(O)cc3oc2=O)cc1
inhibition of growth at 10 µM [1]: 75.7%
inhibition of growth at 10 µM (A549 [2]): 88.6%
inhibition of growth at 10 µM (MDA-MB-231 [3]): 61.4%
IC50 (A549 [10]): 649 nM
inhibition of growth at 10 µM (MCF7): 44.8%
IC50 [21]: 505 nM
inhibition of growth at 10 µM (HeLa): 60.9%
IC50 (MDA-MB-231 [27]): 578 nM

COc1ccc(/C=C/C(=O)Oc2cc3oc(=O)ccc3cc2OC)cc1
inhibition of growth at 10 µM [1]: 31.6%
inhibition of growth at 10 µM (A549 [2]): 0.53%
inhibition of growth at 10 µM (MDA-MB-231 [3]): 20.8%
inhibition of growth at 10 µM (MCF7): 13.7%
inhibition of growth at 10 µM (HeLa): 19.5%

COc1cc(/C=C/C(=O)Oc2cc3oc(=O)ccc3cc2OC)ccc1OCc1ccccc1
inhibition of growth at 10 µM [1]: 4.36%
inhibition of growth at 10 µM (A549 [2]): 10.4%
inhibition of growth at 10 µM (MDA-MB-231 [3]): 1.39%
inhibition of growth at 10 µM (MCF7): 9.91%
inhibition of growth at 10 µM (HeLa): 2.36%
